Cneo AK release – causes C. neoformans cell lysis; adenylate kinase release luminescence, 4 h; normalised: neutral wells 0, clomiphene wells 100; lysis activity, % at 15 µM; 360,000 compounds, 0.2% hits;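 active = mean lysis activity across replicates of at least 80%, whatever share of replicates individually reach that level; inactive = mean lysis activity below 80%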
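Test system: log-phase Cryptococcus neoformans yeast cells; Quantity: yeast cell density of 5 × 10^6 cells/mL; Buffer or medium: YPD; Doses: single compound concentration per well; Timing: 4 h at 37 °C static, read 1 h later; Measured by: AK luminescence; Read-out basis: lysis from increased AK signal; Control set: Clomiphene as positive control.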
Efflux pump mplx – antifungal efflux pump inhibition, Nile Red retention; 330,000 compounds, 0.44% hits; AID 485275; S. cerevisiae Candida pump triplex; inhibition, % at 10 µM;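 active = plate passing quality check with inhibition over a set limit, or well fluorescence over plate mean plus 4 SD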;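 also: Nile Red retained in pooled yeast measured as flow cytometry median fluorescence; 0% = buffer negative control and 100% = Enniatin B positive control; higher means more Nile Red kept so more efflux inhibition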
Statin myotox sup – suppression of simvastatin myotoxicity. AID 602340. rescue of ATP level, % at 7.49 µM. C2C12 myotubes + simvastatin, ATP luminescence, 48 h; scaled: DMSO 0, geranylgeraniol control 100. 330,000 compounds, 0.78% hits;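 active = mean ATP rescue above about 67%, or every replicate alone reaching that limit, limit read from the data, passing the limit was not always enough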;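 also: myotubes were challenged with 10 µM simvastatin during compound exposure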
Mot1-301 SUMO – SUMOylation pathway inhibition by Mot1-301 growth rescue. 320,000 compounds, 1% hits. S. cerevisiae Mot1-301 growth rescue, ATP luminescence, 38.5C; percent above DMSO median, 100 means doubled. growth rescue, % at 18.8 µM;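 active = every valid replicate shows activation above 250% relative to neutral control wells; inactive = the rest, any valid replicate at or below 250%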;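 also: OY570 slx delta 5 strain wells were the positive control but not used for scaling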
Numbers without * were called inactive; . = not tested or not shown. Sampled rows, rich in hits. Any-hit rate of the full collection: about 1.8%.

SMILES	Cneo AK release	Efflux pump mplx	Statin myotox sup	Mot1-301 SUMO
Cn1c(=O)c2c(nc(N/N=C/c3ccco3)n2C)n(C)c1=O	-5	0	-6	25
CCn1c(CSc2nc3ccccc3[nH]2)n[nH]c1=S	0	0	101*	0
CN(C)C=NC(=O)c1ccc(N2CCN(c3ncc(C(F)(F)F)cc3Cl)CC2)cc1	3	0	.	-6
Cc1noc(C)c1S(=O)(=O)Nc1ccc2c(c1)CC(=O)N([C@H](C)CO)C[C@@H](C)[C@@H](CN(C)Cc1ccc(Cl)c(Cl)c1)O2	-8	.	97*	.
NC12CC3CC(C1)CC(CO)(C3)O2	.	0	111*	6
CC1=CC(C)(C)N2C(=O)C3(C(C#N)=C(N)OC4=C3C(=O)CC(C)(C)C4)c3c(C)c(C)cc1c32 (centres undefined)	1	0	92*	3
CN(C)/C=C/C(=O)c1ccc(N2CCN(c3ncc(C(F)(F)F)cc3Cl)CC2)cc1	3	0	134*	16
CC(=O)N1CCN(c2ccc(NC(=O)c3ccco3)cc2Cl)CC1	1	-4	-8	-5
COC(=O)c1cc(S(=O)(=O)NCCc2ccccc2)c[nH]1	-1	0	120*	213
O=C(c1ccccc1)c1nc[nH]c1C(=O)Nc1ccccn1	5	0	120*	-5
C=CCn1c(=O)c(C(=O)NCc2ccc3c(c2)OCO3)c(O)c2cc(OC)c(OC)cc21	-6	0	-5	128
Cc1noc(C)c1NC(=O)N(C)C[C@@H]1Oc2ccc(NC(=O)Cc3ccccc3)cc2CC(=O)N([C@H](C)CO)C[C@@H]1C	-3	.	-16	.
Cc1ccccc1C(=O)NNC(=O)C1CCN(C(=O)Nc2ccccc2)CC1	0	0	-8	342*
Cc1ccc(S(=O)(=O)N[C@H]2CC[C@H](CCNC(=O)C3CCCC3)O[C@@H]2CO)cc1	95*	.	1	.
CC(=O)NCCn1c(SCc2ccccc2F)nc2ccccc2c1=O	.	0	21	5
COc1ccc(OC)c(S(=O)(=O)N2CCC(C(=O)Nc3ccccc3)CC2)c1	-2	0	91*	13
COc1ccc(S(=O)(=O)NNC(=O)c2ccccc2-n2cccc2)cc1	-1	0	112*	-15
CCOC(=O)c1cccc(NC(=O)CSc2nnc(C3CCCCC3)n2CC)c1	0	0	8	227
Cc1nn(C)cc1C(C(=O)NC1CCCCC1)N(C(=O)Cn1nnc2ccccc21)c1ccc(F)cc1 (centres undefined)	0	0	1	23
CCOc1ccc(NCc2cccn2-c2nnc(N3CCC(C(=O)NCCCN4CCCCC4C)CC3)s2)cc1 (centres undefined)	2	1	17	-10
Cc1ccc(C)c(/C(O)=C2\C(=O)C(=O)N(CCCn3ccnc3)C2c2ccncc2)c1 (centres undefined)	2	0	84*	19
C[C@@]12C(=O)Nc3cc(F)c(F)cc3C(=O)N1[C@H]1c3ccccc3OC[C@@H]1[C@@H]2c1ccccc1	4	.	2	.
COc1ccccc1C(=O)COC(=O)c1nc2nc(C)cc(C)n2n1	-2	0	8	262
Cc1cc(C)n2nc(C(=O)NCC(=O)Nc3ccc(F)c(F)c3)nc2n1	.	0	.	-11
CCCNC(=O)C[C@@H]1CC[C@H]2[C@@H](COC[C@H](O)CN2C(=O)Nc2ccccc2OC)O1	0	.	5	.
SMILES	Cneo AK release	Efflux pump mplx	Statin myotox sup	Mot1-301 SUMO
Cc1ccc(F)cc1-c1nc(NC(C)C)nc2cc(-c3ccccc3)sc12	0	.	2	.
Cc1noc(C)c1NC(=O)Nc1ccc2c(c1)C(=O)N([C@@H](C)CO)C[C@@H](C)[C@H](CN(C)S(=O)(=O)c1c(C)noc1C)OCCCC[C@@H](C)O2	34	.	77*	.
CC(CN1CCCCC1)C(=O)NNC(=O)C12CC3CC(CC(C3)C1)C2 (centres undefined)	1	0	-4	0
CNC(=O)NC(=O)COC(=O)c1n[nH]c2ccccc12	2	0	-6	8
CCN(CC)CCOc1nnc(-c2ccc(C)cc2)c2ccccc12	0	0	7	-2
CCOc1ccc(OCCOCCOc2c(Cl)cccc2Cl)cc1	-8	0	133*	11
O=C(O)CCC(=O)Nc1nnc(C(F)(F)F)s1	-1	0	115*	37
O=C(Nc1ccc(OC(F)F)cc1)c1cc[n+]([O-])cc1	-2	0	5	12
CCOC(=O)C1=C(C)NC(=O)C(C(N)=O)C1c1ccccc1 (centres undefined)	-2	0	111*	-9
CCCc1nc(SCC(=O)Nc2nnc(CC)s2)c2c(C)c(C)sc2n1	3	0	-6	293
C[C@@H]1CN([C@H](C)CO)C(=O)c2cc(NS(=O)(=O)c3ccc(F)cc3)ccc2O[C@@H](C)CCCCO[C@H]1CN(C)Cc1ccc2c(c1)OCO2	12	.	.	.

High-throughput results (PubChem)
